Data from ChEMBL document CHEMBL4304754, “Development of α-GalCer Analogues with an α-Fluorocarbonyl Moiety as Th2-Selective Ligands of CD1d” (ACS Med Chem Lett, 2019).
Active and inactive are the calls of the source. No cut-off for these calls is given here.

Assays:
[1] = biological target: T1, Antigen-presenting glycoprotein CD1d (Mus musculus) (UniProt P11609+P11610); assay: Binding affinity to CD1d in C57BL/6 mouse HMNC cells assessed as iNKT cells stimulation by measuring increase in IL-2 production at 25 nM incubated for 72 hrs by ELISA; assay type: cell-based
Outline: (§1)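 Primary murine hepatic mononuclear cells (HMNCs), which contain iNKT cells, were incubated with each glycolipid at 25 nM for 72 h. Cytokines released into the medium were quantified by ELISA, with α-GalCer as positive control.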

[2] = biological target: T1, Antigen-presenting glycoprotein CD1d (Mus musculus); assay: Binding affinity to CD1d in C57BL/6 mouse HMNC cells assessed as iNKT cells stimulation by measuring increase in Th2-type cytokine, IL-4 production at 25 nM incubated for 72 hrs by ELISA; assay type: cell-based; outline: as §1
[3] = biological target: T1, Antigen-presenting glycoprotein CD1d (Mus musculus); assay: Binding affinity to CD1d in C57BL/6 mouse HMNC cells assessed as iNKT cells stimulation by measuring Th1-type cytokine, IFNgamma production at 25 nM incubated for 72 hrs by ELISA; assay type: cell-based; outline: as §1
[4] = biological target: T1, Antigen-presenting glycoprotein CD1d (Mus musculus); assay: Binding affinity to CD1d in C57BL/6 mouse HMNC cells assessed as iNKT cells stimulation by measuring increase in IL17 production at 25 nM incubated for 72 hrs by ELISA; assay type: cell-based; outline: as §1
[5] = biological target: T1, Antigen-presenting glycoprotein CD1d (Mus musculus); assay: Covalent binding affinity to mouse CD1d at 10 equivalent incubated for 3 hrs by coomassie blue staining based SDS-PAGE analysis; assay type: protein assay
Outline: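 CD1d protein was incubated with each ligand under several reported or modified conditions. Samples were then denatured and resolved by SDS-PAGE. Gels were stained with Coomassie blue to look for covalent CD1d–ligand adduct bands alongside intact protein.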

[6] = biological target: T1, Antigen-presenting glycoprotein CD1d (Mus musculus); assay: Covalent binding affinity to mouse CD1d at 5 equivalent incubated in DBPS buffer with tween 20 for 3 hrs by MALDI-TOF analysis; assay type: protein assay
Outline: (§2)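 Samples of CD1d protein incubated with each ligand were analysed by MALDI-TOF mass spectrometry. The aim was to detect covalent conjugates formed between a CD1d cysteine and the ligand's α-fluorocarbonyl group.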

[7] = biological target: T1, Antigen-presenting glycoprotein CD1d (Mus musculus); assay: Covalent binding affinity to mouse CD1d at 5 equivalent incubated in DBPS buffer without tween 20 for 3 hrs by MALDI-TOF analysis; assay type: protein assay; outline: as §2
[8] = biological target: T1, Antigen-presenting glycoprotein CD1d (Mus musculus); assay: Binding affinity to CD1d in C57BL/6 mouse HMNC cells assessed as iNKT cells stimulation by measuring increase in ratio of IL-4 to IFNgamma (IL-4/IFNgamma) level at 25 nM incubated for 72 hrs by ELISA; assay type: cell-based
[9] = biological target: T1, Antigen-presenting glycoprotein CD1d (Mus musculus); assay: Covalent binding affinity to mouse CD1d at 14.6 equivalent incubated in tris buffer with tween 20 at pH 7.5 to 8 for 16 hrs by MALDI-TOF MS analysis; assay type: protein assay; outline: as §2
[10] = biological target: T1, Antigen-presenting glycoprotein CD1d (Mus musculus); assay: Covalent binding affinity to mouse CD1d at 14.6 equivalent incubated in tris buffer without tween 20 at pH 7.5 to 8 for 16 hrs by MALDI-TOF MS analysis; assay type: protein assay; outline: as §2

Row | Compound | Activity [1] | Activity [2] | Activity [3] | Activity [4] | Activity [5] | Activity [6] | Activity [7] | Activity [8] | Activity [9] | Activity [10]
1 | CCCCCCCCCCCCCCCCCCCCCCCC(=O)N[C@@H](CO[C@H]1O[C@H](CO)[C@H](O)[C@H](O)[C@H]1O)[C@H](O)[C@H](O)CCCCC |  | inactive | inactive |  |  |  |  | Active |  | 
2 | CCCCCCCCCCCCCC[C@@H](O)[C@@H](O)[C@H](CO[C@H]1O[C@H](CO)[C@H](O)[C@H](O)[C@H]1O)NC(=O)CCCCCCCCCCCCCCCCC(=O)CF | Active | Active | inactive |  | inactive | inactive | inactive |  |  | 
3 | CCCCCCCCCCCCCCCCCCCCCCCCCC(=O)N[C@@H](CO[C@H]1O[C@H](CO)[C@H](O)[C@H](O)[C@H]1O)[C@H](O)[C@H](O)CCCCCCCCCCCCCC | Active | Active |  | Active |  |  |  |  |  | 

Further lines, results first:

Row | Activity [1] | Activity [2] | Activity [3] | Activity [4] | Activity [5] | Activity [6] | Activity [7] | Activity [8] | Activity [9] | Activity [10] | Compound
4 | Active | Active | inactive | Active | inactive | inactive | inactive | Active |  |  | CCCCCCCCCCCCCC[C@@H](O)[C@@H](O)[C@H](CO[C@H]1O[C@H](CO)[C@H](O)[C@H](O)[C@H]1O)NC(=O)CCCCCCCCCCCCCCCCCCC(=O)CF
5 | Active | Active | inactive | Active | inactive | inactive | inactive | Active | inactive | inactive | CCCCCCCCCCCCCC[C@@H](O)[C@@H](O)[C@H](CO[C@H]1O[C@H](CO)[C@H](O)[C@H](O)[C@H]1O)NC(=O)CCCCCCCCCCCCCCCCCCCCC(=O)CF
6 | Active | Active | inactive |  | inactive | inactive | inactive | Active |  |  | CCCCCCCCCCCCCC[C@@H](O)[C@@H](O)[C@H](CO[C@H]1O[C@H](CO)[C@H](O)[C@H](O)[C@H]1O)NC(=O)CCCCCCCCCCCCCCCCCC(=O)CF
7 | Active | Active | inactive | Active | inactive | inactive | inactive | Active |  |  | CCCCCCCCCCCCCC[C@@H](O)[C@@H](O)[C@H](CO[C@H]1O[C@H](CO)[C@H](O)[C@H](O)[C@H]1O)NC(=O)CCCCCCCCCCCCCCCCCCCC(=O)CF
